ChEMBL document CHEMBL3603742, “Design, synthesis and cytotoxicity studies of dithiocarbamate ester derivatives of emetine in prostate cancer cell lines” (Bioorg Med Chem, 2015)

Assays:
Type in all cases: functional, cell-based
LNCaP [1] = assay: Cytotoxicity against human LNCAP cells after 5 days by MTT assay; conditions: 120 h
Method in brief: (§1)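 Human prostate lines from ATCC were kept in log phase in RPMI with 10% FBS, 1% L-glutamine and 1% penicillin-streptomycin at 37 °C, 5% CO2. PC3 and DU145 were seeded at 2.5 X 10^3 cells/well and LNCaP at 6 X 10^3 cells/well, then left 24 h. Cells were exposed continuously to 0.01–10 μM (0.1% DMSO final; DMSO controls), with MTT viability read on days 3, 5 and 7.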

LNCaP [2] = assay: Cytotoxicity against human LNCAP cells after 3 days by MTT assay; conditions: 72 h; method in brief: as §1
PC-3 [3] = assay: Cytotoxicity against human PC3 cells after 5 days by MTT assay; conditions: PC-3, 120 h; method in brief: as §1
LNCaP [4] = assay: Cytotoxicity against human LNCAP cells after 7 days by MTT assay; conditions: 168 h; method in brief: as §1
DU-145 [5] = assay: Cytotoxicity against human DU145 cells after 3 days by MTT assay; conditions: DU-145, 72 h; method in brief: as §1
PC-3 [6] = assay: Cytotoxicity against human PC3 cells after 3 days by MTT assay; conditions: PC-3, 72 h; method in brief: as §1
PC-3 [7] = assay: Cytotoxicity against human PC3 cells after 7 days by MTT assay; conditions: PC-3, 168 h; method in brief: as §1
DU-145 [8] = assay: Cytotoxicity against human DU145 cells after 5 days by MTT assay; conditions: DU-145, 120 h; method in brief: as §1
DU-145 [9] = assay: Cytotoxicity against human DU145 cells after 7 days by MTT assay; conditions: DU-145, 168 h; method in brief: as §1

SMILES	IC50 (LNCaP [1]) [nM]	IC50 (LNCaP [2]) [nM]	IC50 (PC-3 [3]) [nM]	IC50 (LNCaP [4]) [nM]	IC50 (DU-145 [5]) [nM]	IC50 (PC-3 [6]) [nM]	IC50 (PC-3 [7]) [nM]	IC50 (DU-145 [8]) [nM]	IC50 (DU-145 [9]) [nM]
CC[C@H]1CN2CCc3cc(OC)c(OC)cc3[C@@H]2C[C@@H]1C[C@@H]1c2cc(OC)c(OC)cc2CCN1C(=S)SCCCCC(=O)OC	2310	4780	4860	1760	3220	8260	4360	3150	2250
CCCCCCSC(=S)N1CCc2cc(OC)c(OC)cc2[C@H]1C[C@H]1C[C@H]2c3cc(OC)c(OC)cc3CCN2C[C@@H]1CC	1610	3660	3210	1590	3660	5980	3030	3190	2300
CC[C@H]1CN2CCc3cc(OC)c(OC)cc3[C@@H]2C[C@@H]1C[C@@H]1c2cc(OC)c(OC)cc2CCN1C(=S)SCCN1C(=O)c2ccccc2C1=O	2800	3220	2770	2300	3810	3210	2380	3580	3050
CC[C@H]1CN2CCc3cc(OC)c(OC)cc3[C@@H]2C[C@@H]1C[C@@H]1c2cc(OC)c(OC)cc2CCN1C(=S)SCCC(N)=O	4730	9220	6560	3390	> 10000	> 10000	5200	> 10000	> 10000
CC[C@H]1CN2CCc3cc(OC)c(OC)cc3[C@@H]2C[C@@H]1C[C@@H]1c2cc(OC)c(OC)cc2CCN1C(=S)SCC(=O)c1ccc(Cl)cc1	2310	5720	2700	1950	3170	3590	2690	3200	2450
CC[C@H]1CN2CCc3cc(OC)c(OC)cc3[C@@H]2C[C@@H]1C[C@@H]1c2cc(OC)c(OC)cc2CCN1C(=S)SCc1ccccc1	1890	–	2020	1310	2740	2540	–	2070	1980
CCOC(=O)c1ccc(NC(=O)CSC(=S)N2CCc3cc(OC)c(OC)cc3[C@H]2C[C@H]2C[C@H]3c4cc(OC)c(OC)cc4CCN3C[C@@H]2CC)cc1	2720	4670	2710	1660	5160	4360	1900	2900	2470
CC[C@H]1CN2CCc3cc(OC)c(OC)cc3[C@@H]2C[C@@H]1C[C@@H]1c2cc(OC)c(OC)cc2CCN1C(=S)S	88	565	91	–	377	442	–	80	79
CC[C@H]1CN2CCc3cc(OC)c(OC)cc3[C@@H]2C[C@@H]1C[C@H]1NCCc2cc(OC)c(OC)cc21 [EMETINE]	27	37	–	37	–	–	–	–	–
CC[C@H]1CN2CCc3cc(OC)c(OC)cc3[C@@H]2C[C@@H]1C[C@@H]1c2cc(OC)c(OC)cc2CCN1C(=S)SCC(=O)Nc1ccc(Br)cc1	2190	5280	2770	1700	5650	3870	1510	2800	1600
